Measurements reported in ChEMBL document CHEMBL1138779, “Antitumor agents. 234. Design, synthesis, and biological evaluation of novel 4beta-[(4' '-benzamido)-amino]-4'-o-demethyl-epipodophyllotoxin derivatives” (2004).
In brackets after ≈: the same amount, converted by molar mass. Several values for one entry are separate records, joined by “and”; a condition that tells them apart may be missing. Equal entries are not always repeated.

Experiments:
KB [1] = assay: Ratio of ED50 for KB-7d cells to that of KB cells; format: functional, Homo sapiens
Summary of the method: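 Relative resistance (fold) taken as ED50 against KB-7d divided by ED50 against KB. Both values come from 3-day drug exposure, with ED50 interpolated from dose–response data as the concentration reducing cell number by 50%.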

KB [2] = assay: Dose required to cause reduction in human nasopharyngeal KB cancer cells after 3 days incubation; format: functional; details: 72 h, read-out: ED50 (the source's name)
Summary of the method: (§1)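 Cells grown at 37 °C, humidified 5% CO2, in RPMI-1640 with 25 mM HEPES, […], 10% (v/v) FBS and 100 µg/mL kanamycin. Drug exposure for 3 days. ED50 (concentration giving 50% reduction in cell number) interpolated from dose–response data. Triplicate tests, variation no more than 5%; independent ED50 determinations varied no more than 30%.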

KB [3] = assay: Dose required for reduction in human nasopharyngeal KB-7d cancer cells after 3 days incubation; format: functional; details: 72 h, read-out: ED50 (the source's name); summary of the method: as §1
[4] = target: T1, DNA topoisomerase II (Homo sapiens) (UniProt P11388+Q02880); assay: Percentage of protein-linked DNA breaks in KB cells by [3H]thymidine incorporation; format: functional, cell-based; set-up: concentration or dose not given beside the values
Summary of the method: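 KB cells labelled overnight with 0.5 µCi/mL [methyl-3H]thymidine ([…]), chased 2 h, then treated in duplicate with compound at 10 µg/mL for 1 h. Protein-associated DNA breaks measured as potassium–SDS precipitable radioactivity. Values expressed relative to VP-16 control set at 100%.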

[5] = target: T1, DNA topoisomerase II (Homo sapiens); assay: Percentage of protein-linked DNA breaks in KB cells by [3H]thymidine incorporation at 5 ug/mL; format: functional, cell-based
Summary of the method: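 [3H]thymidine-prelabelled KB cells (0.5 µCi/mL, overnight, 2 h chase) treated in duplicate with compound at 5 µg/mL for 1 h. Protein-linked DNA breaks read as potassium–SDS precipitable radioactivity, given as percent of the VP-16 control set at 100%.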

A549 = assay: Dose required for reduction in human lung A549 cancer cells after 3 days incubation; format: functional; details: A549, 72 h, read-out: ED50 (the source's name); summary of the method: as §1
HCT-8 = assay: Dose required for reduction in human ileocecal HCT-8 cancer cells after 3 day incubation; format: functional; details: HCT-8, 72 h, read-out: ED50 (the source's name); summary of the method: as §1
1A9/ptx-10 = assay: Dose required for reduction in paclitaxel resistant human ovarian 1A9-PTX10 cancer cells after 3 days incubation; format: functional; details: 1A9/ptx-10, 72 h, read-out: ED50 (the source's name); summary of the method: as §1
KB [6] = assay: Dose required for reduction in vincristine resistant human nasopharyngeal KB-VIN cancer cells after 3 days incubation; format: functional; details: 72 h, read-out: ED50 (the source's name); summary of the method: as §1
U-87 MG = assay: Dose required for reduction in human glioblastoma U-87-MG cancer cells after 3 days incubation; format: functional, U-87MG ATCC; details: 72 h, read-out: ED50 (the source's name); summary of the method: as §1
MCF7 = assay: Dose required for reduction in human breast MCF-7 cancer cells after 3 day incubation; format: functional; details: MCF7, 72 h, read-out: ED50 (the source's name); summary of the method: as §1
KB [7] = assay: Dose required for reduction in camptothecin resistant human nasopharyngeal KB cancer cells after 3 days incubation; format: functional; details: 72 h, read-out: ED50 (the source's name); summary of the method: as §1
PC-3 = assay: Dose required for reduction in human prostate PC-3 cancer cells after 3 days incubation; format: functional; details: PC-3, 72 h, read-out: ED50 (the source's name); summary of the method: as §1
KB [8] = assay: Dose required for reduction in etoposide resistant human nasopharyngeal KB-7d cancer cells after 3 days incubation; format: functional; details: 72 h, read-out: ED50 (the source's name); summary of the method: as §1
1A9 = assay: Dose required to cause reduction in human ovarian 1A9 cancer cells after 3 days incubation; format: functional; details: 1A9, 72 h, read-out: ED50 (the source's name); summary of the method: as §1
CAKI-1 = assay: Dose required for reduction in human renal CAKI-1 cancer cells after 3 days incubation; format: functional; details: CAKI-1, 72 h, read-out: ED50 (the source's name); summary of the method: as §1

SMILES	Relative resistance (KB [1])	EC50 (KB [2])	EC50 (KB [3])	Activity [4]	Activity [5]	EC50 (A549)	EC50 (HCT-8)	EC50 (1A9/ptx-10)	EC50 (KB [6])	EC50 (U-87 MG)	EC50 (MCF7)	EC50 (KB [7])	EC50 (PC-3)	EC50 (KB [8])	EC50 (1A9)	EC50 (CAKI-1)
COC(=O)[C@H](Cc1ccc(O)c(O)c1)NC(=O)c1ccc(N[C@@H]2c3cc4c(cc3[C@@H](c3cc(OC)c(O)c(OC)c3)[C@H]3C(=O)OC[C@@H]32)OCO4)cc1	5.5	1 µg/mL	5.5 µg/mL (≈ 7.72 µM)	33%												
COc1cc([C@@H]2c3cc4c(cc3[C@@H](Nc3ccc([N+](=O)[O-])cc3)[C@H]3COC(=O)[C@H]23)OCO4)cc(OC)c1O	10	0.2 µg/mL	2 µg/mL (≈ 3.84 µM)	244%	218%											
COc1cc([C@@H]2c3cc4c(cc3[C@@H](Nc3ccc(C(=O)NCC(=O)OCc5ccccc5)cc3)[C@H]3COC(=O)[C@H]23)OCO4)cc(OC)c1O	0.6	0.5 µg/mL and 860 nM	0.3 µg/mL (≈ 0.45 µM)	178%		0.61 µM	3.5 µM	0.78 µM	38.9 µM	16.9 µM	2.3 µM	1.3 µM	> 100 µM	2.6 µM	0.12 µM	> 100 µM
COC(=O)[C@H](Cc1ccccc1)NC(=O)c1ccc(N[C@@H]2c3cc4c(cc3[C@@H](c3cc(OC)c(O)c(OC)c3)[C@H]3C(=O)OC[C@@H]32)OCO4)cc1	1.8	0.55 µg/mL and 1.4 µM	1 µg/mL (≈ 1.47 µM)	226%		1.2 µM	3.8 µM	1.7 µM	4.2 µM	87.1 µM	9.6 µM	3.7 µM	> 100 µM	1.7 µM	0.36 µM	> 100 µM
COc1cc([C@@H]2c3cc4c(cc3[C@@H](Nc3ccc(C(=O)N[C@@H](C)C(=O)OCc5ccccc5)cc3)[C@H]3COC(=O)[C@H]23)OCO4)cc(OC)c1O	0.5	0.5 µg/mL and 900 nM	0.25 µg/mL (≈ 0.367 µM)	210%		0.7 µM	2.4 µM	0.2 µM	10.4 µM	8 µM	1.6 µM	1.7 µM	3.8 µM	1.4 µM	0.05 µM	> 100 µM
COC(=O)[C@H](CCSC)NC(=O)c1ccc(N[C@@H]2c3cc4c(cc3[C@@H](c3cc(OC)c(O)c(OC)c3)[C@H]3C(=O)OC[C@@H]32)OCO4)cc1	3	0.8 µg/mL and 1.9 µM	2.4 µg/mL (≈ 3.61 µM)	295%		2 µM	11.4 µM	2.1 µM	65.3 µM	45.2 µM	9.3 µM	3.3 µM	82.7 µM	5.6 µM	0.12 µM	> 100 µM
COC(=O)[C@H](Cc1c[nH]c2ccccc12)NC(=O)c1ccc(N[C@@H]2c3cc4c(cc3[C@@H](c3cc(OC)c(O)c(OC)c3)[C@H]3C(=O)OC[C@@H]32)OCO4)cc1	5	0.5 µg/mL	2.5 µg/mL (≈ 3.47 µM)	58%												
COc1cc([C@@H]2c3cc4c(cc3[C@@H](Nc3ccc(C(=O)N[C@@H](Cc5c[nH]c6ccccc56)C(=O)O)cc3)[C@H]3COC(=O)[C@H]23)OCO4)cc(OC)c1O	2	4 µg/mL	8 µg/mL (≈ 11.3 µM)	7%												
COC(=O)[C@H](Cc1ccc(O)cc1)NC(=O)c1ccc(N[C@@H]2c3cc4c(cc3[C@@H](c3cc(OC)c(O)c(OC)c3)[C@H]3C(=O)OC[C@@H]32)OCO4)cc1	2.6	1.9 µg/mL	5 µg/mL (≈ 7.18 µM)	76%												
COC(=O)[C@@H](Cc1c[nH]c2ccccc12)NC(=O)c1ccc(N[C@@H]2c3cc4c(cc3[C@@H](c3cc(OC)c(O)c(OC)c3)[C@H]3C(=O)OC[C@@H]32)OCO4)cc1	6.2	0.06 µg/mL and 440 nM	0.4 µg/mL (≈ 0.556 µM)	121%		0.63 µM	3.4 µM	0.35 µM	54.9 µM	94.3 µM	3.6 µM	0.28 µM	> 100 µM	3.5 µM	0.02 µM	> 100 µM
COC(=O)[C@H](Cc1c[nH]cn1)NC(=O)c1ccc(N[C@@H]2c3cc4c(cc3[C@@H](c3cc(OC)c(O)c(OC)c3)[C@H]3C(=O)OC[C@@H]32)OCO4)cc1	9.6	0.23 µg/mL and 7.6 µM	2.2 µg/mL (≈ 3.28 µM)	122%		16.1 µM	66 µM	4 µM	11.1 µM	> 100 µM	29.8 µM	17.6 µM	> 100 µM	14.7 µM	0.69 µM	> 100 µM
COc1cc([C@@H]2c3cc4c(cc3[C@@H](Nc3ccc(C(=O)N[C@H](C)C(=O)OCc5ccccc5)cc3)[C@H]3COC(=O)[C@H]23)OCO4)cc(OC)c1O	2.5	0.1 µg/mL and 1 µM	0.25 µg/mL (≈ 0.367 µM)	133%		0.47 µM	2.2 µM	1.2 µM	3.7 µM	39.9 µM	2.7 µM	1.9 µM	> 100 µM	0.67 µM	0.057 µM	> 100 µM
COc1cc([C@@H]2c3cc4c(cc3[C@@H](Nc3ccc(C(=O)NCCc5ccccc5)cc3)[C@H]3COC(=O)[C@H]23)OCO4)cc(OC)c1O	14	0.03 µg/mL	0.5 µg/mL (≈ 0.803 µM)		227%											
COc1cc([C@@H]2c3cc4c(cc3[C@@H](NC(=O)[C@H](Cc3ccc(O)cc3)NC(=O)OCc3ccccc3)[C@H]3COC(=O)[C@H]23)OCO4)cc(OC)c1O		3.9 µM				15.9 µM	77.7 µM	5 µM	> 100 µM	100 µM	17.4 µM	9 µM	94.8 µM	11.9 µM	0.94 µM	> 100 µM
